Experiment [1] has as its system HT-29. The experiment is described as follows: Inhibitory concentration that reduces clonogenic survival by 2 log units (99%) 2-hour after drug treatment in HT-29 human colon carcinoma cell line. It is filed as functional. A digest of the protocol:
(§1)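 Clonogenic assay. Exponentially growing cells at 1–1.2 × 10^5 cells/mL in serum-free MEM with 0.02 M HEPES were exposed for 2 h at 37 °C, 5% CO2, to five final concentrations. Ethanol was the vehicle at 1% final, with an ethanol-only control. Cells were then rinsed, plated at 2–3 densities in five replicates and grown 10 days. Crystal-violet-stained colonies of ≥50 cells were counted, and LC99 was read from log surviving fraction versus concentration. Runs were done at least twice and averaged.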

In experiment [2] the test system is BE. The experiment in a line: Inhibitory concentration that reduces clonogenic survival by 2 log units (99%) 2-hour after drug treatment in BE human colon carcinoma cell line. Format: functional. A digest of the protocol: as §1
The subject of experiment [3] is MIA PaCa-2. The experiment in a line: Growth inhibitory activity against PaCa-2 human solid tumor cell line using MTT assay. Format: functional. The essentials: (§2)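 MTT assay. Cells were seeded at (1-2) × 10^4 per well and left to attach for 24 h. Compound was taken up in DMSO and serially diluted in medium, keeping final DMSO at 1% or less, then exposed for 72 h. MTT was added for 4–5 h, formazan was dissolved in DMSO, and absorbance was read at 570 nm. GI50 was taken from percent-of-control versus concentration plots; each compound was assayed twice and the results averaged.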

Experiment [4] addresses NAD(P)H dehydrogenase [quinone] 1 (Homo sapiens) (UniProt P15559). The experiment is described as follows: Kinetic parameter Kcat was reported against DT-diaphorase. A digest of the protocol:
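Recombinant purified human DTD in Tris buffer (0.05 M, pH 7.6) with dithiothreitol (0.01 mM), NADH (1 mM), cytochrome c (55 μM) and varied indolequinone in DMSO. Run at 25 °C, started with enzyme, in triplicate. Cytochrome c reduction was followed at 550 nm, with no-enzyme background rates. kcat came from Hanes plots of initial linear rates (ε 1.85 × 10^4 M-1 cm-1). Values average ≥2 experiments.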

The test system of experiment [5] is UMUC3. The experiment is described as follows: Growth inhibitory activity against UMUC3 human solid tumor cell line using MTT assay. It is filed as functional. The essentials:
as §2
A general note: Tetrazolium dyes change colour on reduction, which living cells bring about.

The subject of experiment [6] is MDA-MB-231. The experiment is described as follows: Growth inhibitory activity against human MDA-231 cell line using MTT assay. It is filed as functional. A digest of the protocol:
as §2

The test system of experiment [7] is HT-29. The experiment is described as follows: Growth inhibitory activity against HT-29 human solid tumor cell line using MTT assay. Format: functional. The essentials:
as §2

Experiment [8] has as its system A498. The experiment in a line: Growth inhibitory activity against A498-2LM human solid tumor cell line using MTT assay. It is filed as functional. A digest of the protocol: as §2
Experiment [9] has as its system A549. The experiment is described as follows: Growth inhibitory activity against A549 human solid tumor cell line using MTT assay. It is filed as functional. A digest of the protocol:
as §2

For experiment [10], the system named is PC-3. The experiment in a line: Growth inhibitory activity against human PC-3 cell line using MTT assay. It is filed as functional. The essentials: as §2
Experiment [11] can be described thus: Selectivity ratio of LC99 of BE to LC99 of HT-29. It is filed as functional. A digest of the protocol: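 Ratio of the BE LC99 to the HT-29 LC99, both from a 2 h clonogenic exposure in serum-free MEM/HEPES with 1% ethanol vehicle. Colonies of ≥50 cells were counted after 10 days, and LC99 was taken from log surviving fraction versus concentration plots.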

Chain of NAD(P)H dehydrogenase [quinone] 1 (Homo sapiens) (P15559 whole entry): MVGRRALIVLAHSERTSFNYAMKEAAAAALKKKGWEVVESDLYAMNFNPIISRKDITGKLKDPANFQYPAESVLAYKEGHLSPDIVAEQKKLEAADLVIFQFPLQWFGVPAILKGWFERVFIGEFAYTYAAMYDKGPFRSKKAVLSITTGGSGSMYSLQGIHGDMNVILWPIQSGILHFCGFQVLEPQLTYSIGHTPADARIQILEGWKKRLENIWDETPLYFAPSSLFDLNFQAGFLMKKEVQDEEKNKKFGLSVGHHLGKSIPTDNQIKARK

As for `COC1=CC(=O)c2c(cc(COP(N)(=O)N3CCOCC3)n2C)C1=O` (stereo unspecified), the LC99 in experiment [1] and in experiment [2] was above 100 µM throughout. Further, the GI50 was determined as 10000 nM in experiment [3]; 10000 nM in experiment [5]; 13000 nM in [6]; 15000 nM in experiment [7]; 12000 nM in experiment [8]; 45000 nM in experiment [9]. Moreover, the GI50 in experiment [10] is 14000 nM. This molecule registered a k cat in [4] of 4.9 s⁻¹.

`COC1=CC(=O)c2c(c(COP(N)(=O)N(CCBr)CCBr)cn2C)C1=O` (stereo unspecified): the LC99 came to 0.24 µM in experiment [1] and 0.47 µM in [2]. For the same molecule, the Selectivity in experiment [11] worked out at 2. The 50% growth inhibitory concentration (GI50) worked out at 220 nM in experiment [3]; 10 nM in experiment [5]; 190 nM in [6]; 240 nM in experiment [7]; 1000 nM in [8]; 400 nM in experiment [9]. Also, in experiment [10], the GI50 was determined as 650 nM.

As for `COC1=CC(=O)c2c(c(COC(C)=O)cn2C)C1=O`, the LC99 in experiment [1] stood at 0.54 µM; in experiment [2] it was 5.3 µM. For the same molecule, in experiment [11], the Selectivity was determined as 10. For the same molecule, the GI50 came to 4 nM in experiment [3]; 7 nM in [5]; 250 nM in experiment [6]; 3 nM in experiment [7]; 37 nM in experiment [8]; 440 nM in experiment [9]. In experiment [10], this molecule yielded a GI50 of 5 nM. The k cat in [4] turned out to be 4 s⁻¹.

Turning to `COC1=CC(=O)c2c(c(CO)cn2C)C1=O`, the k cat in experiment [4] worked out at 136 s⁻¹.

Regarding `COC1=CC(=O)c2c(cc(COP(N)(=O)N(CCCl)CCCl)n2C)C1=O` (stereo unspecified), the LC99 in experiment [1] amounted to 0.11 µM; in experiment [2], 7.6 µM. Further, the Selectivity in [11] was determined as 69. The GI50 in [3] came out at 31 nM; in experiment [5] it was 10 nM; in [6], 870 nM; in [7] it was 210 nM; in [8], 980 nM; in [9], 22 nM. Also, growth in experiment [10] was halved (GI50) at 260 nM. The molecule also yielded a k cat in [4] of 2.6 s⁻¹.

Take `CC1=CC(=O)c2ccccc2C1=O`: in experiment [4], the k cat stood at 960 s⁻¹.

Regarding `COC1=CC(=O)c2c(c(COP(=O)(N(C)CCBr)N(C)CCBr)cn2C)C1=O`, the LC99 in experiment [1] came out at 0.07 µM; in experiment [2], 0.14 µM. Also, the Selectivity in experiment [11] amounted to 2. Moreover, the GI50 in experiment [3] came to 25 nM; in experiment [5], 2 nM; in experiment [6], 40 nM; in [7], 65 nM; in experiment [8], 340 nM; in [9], 23 nM. Further, the concentration for 50% growth inhibition (GI50) in experiment [10] was determined as 66 nM.

For `COC1=CC(=O)c2c(cc(COP(=O)(N(C)CCBr)N(C)CCBr)n2C)C1=O`, the values for the LC99 in [1] and in experiment [2] were 0.35 µM and 2 µM, respectively. Besides, the Selectivity in [11] was 6. For the same molecule, the GI50 in experiment [3] was 8 nM; in experiment [5], 17 nM; in experiment [6], 840 nM; in [7], 200 nM; in experiment [8] it was 2300 nM; in experiment [9] it was 1700 nM. The molecule further had a GI50 in experiment [10] of 940 nM. In addition, in [4], the k cat came to 1.28 s⁻¹.

In the case of `COC1=CC(=O)c2c(cc(COC(C)=O)n2C)C1=O`, the LC99 in experiment [1] and in experiment [2] was above 100 µM each time. For the same molecule, the concentration for 50% growth inhibition (GI50) in [3] was 35000 nM; in [5], 9600 nM; in experiment [6], above 38000 nM; in experiment [7], 34000 nM; in experiment [8], 34000 nM; in [9], 26000 nM. Also, the concentration for 50% growth inhibition (GI50) in experiment [10] was above 38000 nM. Also, the k cat in [4] was 30 s⁻¹.

With `COC1=CC(=O)c2c(cc(CO)n2C)C1=O`, in experiment [4], the k cat was 77 s⁻¹.

On to `COC1=CC(=O)c2c(c(COP(N)(=O)N3CCOCC3)cn2C)C1=O` (stereo unspecified), for which the LC99 in experiment [1] and in experiment [2] was above 100 µM in each case. The 50% growth inhibitory concentration (GI50) in experiment [3] stood at 9800 nM; in [5] it was 8200 nM; in experiment [6], 9300 nM; in [7], 7700 nM; in experiment [8], 1200 nM; in experiment [9], 12000 nM. Further, the GI50 in [10] is 15000 nM.

With `COC1=CC(=O)c2c(cc(COP(N)(=O)N(CCBr)CCBr)n2C)C1=O` (stereo unspecified), the LC99 in experiment [1] amounted to 0.077 µM; in experiment [2], 4.2 µM. Also, the Selectivity in experiment [11] came to 65. Besides, the GI50 in experiment [3] was 15 nM; in experiment [5] it was 2 nM; in [6], 1600 nM; in experiment [7] it was 61 nM; in [8], 200 nM; in experiment [9], 3 nM. Besides, in experiment [10], growth was halved (GI50) at 490 nM. Besides, the k cat in experiment [4] is 1.6 s⁻¹.

Usually GI50 stands for the concentration that inhibits growth by half. Read a high GI50 as less potent growth inhibition.
